Source: PubChem
Rows were chosen to be rich in hits. Some 4.7% of all compounds tested hit in one or more screens of this group.
NR3A LBD binder: NR3A (human) ligand-binding domain modulation; NR3A LBD differential scanning fluorimetry, Tm shift; 0% = protein alone, 100% = glycine-bound protein; Tm shift relative to glycine control, % at 25 µM; 2.5% of 340,000 active;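 active = melting temperature shift of at least 10% of the positive control shift, at one fixed dose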
MT1-MMP act inh: inhibitors of human MT1-MMP activation; 0.061% of 360,000 active; HT1080 RFP-PRO-GFP cells, GFP/RFP ratio fluorescence, overnight; percent of plate control window, DMSO zero; P50281; GFP/RFP ratio change, % at 20 µM;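 active = GFP/RFP ratio change of at least 30% with cell ATP level not reduced by more than half and red fluorescence within 50% of control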
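Compound: 20 µM single dose, 1% DMSO / System: HT1080 RFP-PRO-GFP cells / Controls: DMSO and RFP-L50D-GFP cell wells / Read-out basis: GFP/RFP fluorescence ratio / Schedule: overnight compound exposure at 37 °C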
MPTP inh: blocks calcium-induced mitochondrial swelling; isolated mouse mitochondria, Ca2+ swelling absorbance, 30 min; 1.4% of 360,000 active; inhibition, % at 10 µM;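 active = inhibition of 50% or more, scaled per plate between neutral and stimulator controls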;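 note: 0% = DMSO wells given calcium and 100% = 1 mM EGTA wells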
ADAM17 inh: inhibits human ADAM17. inhibition, % at 6.95 µM. P78536. 0.83% of 370,000 active. recombinant ADAM17, EDANS/DABCYL FRET peptide cleavage;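 active = inhibition above the mean of compounds lying between control limits plus 3 SD, set per campaign, cut at about 8.5% in these data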;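 note: 0% = DMSO-only wells as the low control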
Target sequence (P78536 215-824 limits assumed): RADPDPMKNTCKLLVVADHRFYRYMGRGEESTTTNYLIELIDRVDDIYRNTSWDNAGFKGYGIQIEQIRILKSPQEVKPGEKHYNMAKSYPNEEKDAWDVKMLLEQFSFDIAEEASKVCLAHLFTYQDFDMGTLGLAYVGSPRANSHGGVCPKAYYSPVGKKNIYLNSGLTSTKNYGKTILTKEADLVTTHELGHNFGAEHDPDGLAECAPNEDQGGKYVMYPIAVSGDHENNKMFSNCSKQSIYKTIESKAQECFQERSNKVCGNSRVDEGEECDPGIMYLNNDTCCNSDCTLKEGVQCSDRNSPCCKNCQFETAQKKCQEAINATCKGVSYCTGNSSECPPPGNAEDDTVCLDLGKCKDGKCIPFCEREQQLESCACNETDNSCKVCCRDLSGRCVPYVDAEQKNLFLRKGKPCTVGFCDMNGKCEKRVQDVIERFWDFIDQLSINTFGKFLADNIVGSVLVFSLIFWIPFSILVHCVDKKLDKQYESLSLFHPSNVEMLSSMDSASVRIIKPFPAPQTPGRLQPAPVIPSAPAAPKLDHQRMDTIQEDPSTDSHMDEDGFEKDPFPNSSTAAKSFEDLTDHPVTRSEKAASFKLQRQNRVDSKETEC
ADAM10 inh: inhibitors of human ADAM10; O14672; 0.62% of 370,000 active; inhibition, % at 7 µM; AID 720582; recombinant ADAM10, EDANS/DABCYL FRET peptide cleavage, 3 h;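 active = inhibition above a per-campaign cutoff equal to the mean of compounds falling between control-based bounds plus 3 SD, cut at about 20% in these data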;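 note: 0% = DMSO wells while the 100% control is not disclosed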
SKN-1 inh: blocks SKN-1 activity in C. elegans. C. elegans VP596 Pgst-4::GFP/RFP ratio, acrylamide-induced, 24 h. inhibition, % at 21.8 µM. 0.49% of 360,000 active;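 active = interference check ratio from 0.5 to 1.5 plus GFP to RFP signal ratio inhibition reaching or exceeding a fixed threshold, cut at about 30% in these data, passing the limit was not always enough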
ADAM10 confirm: confirmation of inhibitors of human ADAM10; 1% of 2,100 active; shares compounds with ADAM10 inh; ADAM10 QFRET peptide cleavage, EDANS fluorescence; inhibition, % at 6.95 µM;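 active = inhibition above about 20% chosen separately for each screening run, limit read from the data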;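 note: 0% = DMSO wells and 100% = marimastat wells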
ADAM17 counter: inhibits human ADAM17 in ADAM10 exosite counter-screen | 0.5% of 2,100 active | inhibition, % at 6.95 µM | ADAM17 QFRET peptide cleavage, EDANS fluorescence | AID 743214 | shares compounds with ADAM10 inh;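 active = mean triplicate inhibition above the solvent-only control wells' mean plus 3 SD, cut at about 12% in these data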;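 note: 0% = DMSO wells and 100% = marimastat wells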
ADAM10 ctr: ADAM10 inhibition, counter-screen for ADAM17 exosite hits; inhibition, % at 6.95 µM; AID 743256; recombinant ADAM10, EDANS/DABCYL FRET peptide cleavage, 3 h; 47% of 2,900 active; shares compounds with ADAM17 inh;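 active = mean inhibition over the triplicate runs exceeds the activity threshold set in the earlier primary screen, cut at about 20% in these data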;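 note: 0% = DMSO wells and 100% = marimastat wells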
ADAM17 confirm: human ADAM17 inhibition, confirmation; 65% of 2,900 active; inhibition, % at 6.95 µM; recombinant ADAM17, EDANS/DABCYL QFRET peptide cleavage; shares compounds with ADAM17 inh;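 active = mean inhibition across replicates above the hit cutoff set in the primary screen, cut at about 8.5% in these data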;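 note: 0% = DMSO wells and 100% = marimastat wells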
* marks the source's active call; other numbers are inactive results; x = no result shown.

SMILES | NR3A LBD binder | MT1-MMP act inh | MPTP inh | ADAM17 inh | ADAM10 inh | SKN-1 inh | ADAM10 confirm | ADAM17 counter | ADAM10 ctr | ADAM17 confirm
Cc1nn(Cc2ccccc2)c(C)c1/C=N/NC(=O)CNc1cccc(C(F)(F)F)c1 | 13* | 0 | 1 | 11* | 21* | -3 | 4 | 1 | 19 | 10*
O=C(CSc1n[nH]c(-c2cccnc2)n1)Nc1cccc(Cl)c1 | -7 | -1 | 0 | -1 | -9 | 3 | x | x | x | x
Cc1cccc2nc(CSC(=N)N)c(Br)n12 | -1 | 7 | 15 | -8 | -27 | -1 | x | x | x | x
COc1ccc(C(=O)NC2CCN(C(=S)Nc3ccc(C)cc3)CC2)cc1 | 1 | -5 | -1 | -1 | -4 | -6 | x | x | x | x
CCN(c1ccc(NC(=O)COC(=O)/C=C/c2cccs2)cc1)C(C)C | -10 | 4 | 1 | 17* | 34* | 8 | 5 | 5 | 33* | 18*
CCCNC(=O)NC(=O)CN1C(=O)NC(C)(c2ccc(C)cc2)C1=O (configuration not stated) | 1 | -4 | 2 | -1 | 2 | 13 | x | x | x | x
COc1ccc(CN(C(=O)CSc2nnc(-c3ccc(F)cc3)o2)c2ccc(F)cc2)cc1 | -4 | 17 | 2 | 2 | 7 | -2 | x | x | x | x
O=C1CC(N(CCc2ccccc2)C(=S)Nc2ccccc2)C(=O)N1c1ccc(Br)cc1 (configuration not stated) | 29* | -20 | 25 | 17* | 35* | 7 | 8 | 4 | 46* | 22*
C=CC[C@@H](CC(=O)N(CCO)Cc1ccccc1)C(=O)N[C@H](COC(=O)[C@@H](CC=C)CC(=O)OC(C)(C)C)Cc1c[nH]c2ccccc12 | -13 | -5 | 1 | 14* | 25* | -2 | 2 | 1 | 33* | 16*
CCCCn1c(=O)[nH]c(=O)c2c1nc(-c1ccccc1F)n2Cc1ccccc1 | -3 | -2 | 0 | -6 | -8 | 9 | x | x | x | x
CCO[C@H]1OC(C(=O)N2CCN(Cc3ccc4c(c3)OCO4)CC2)=C[C@@H](c2ccc(Br)cc2)[C@@H]1CCCO | 1 | -4 | 4 | 9.2* | 25* | -9 | 0 | 0 | 13 | 7
Cc1ccc(-c2ccc(CN3C(CC(C)C)C(=O)N(Cc4cn(CCC5OCCO5)nn4)CCS3(=O)=O)cc2)cc1 (configuration not stated) | x | -6 | -2 | 9.8* | 26* | 0 | 6 | 3 | 26* | 23*
COc1ccc(C(=O)NCCCC2CCCC2)cc1OC1CCN(C(C)C)CC1 | x | 2 | 1 | -1 | -11 | 13 | x | x | x | x
O=C(c1ccc(Cl)cc1)N1CCC(O)(CSc2ccc(Cl)cc2Cl)CC1 | -3 | 2 | 0 | 9.4* | 27* | -5 | 4 | 2 | 27* | 11*
Cn1c(SCCOc2ccccc2Cl)nnc1-c1cccs1 | -3 | 2 | 2 | 3 | 0 | -5 | x | x | x | x
O=C(NC1CCC(=O)N(CCSc2ccccc2)CC1)OCc1ccccc1 (configuration not stated) | 0 | 9 | 0 | -1 | 6 | 2 | x | x | x | x
Cc1ccc(-c2[nH]c3ccccc3c2SCCNC(=O)c2ccc(S(=O)(=O)N3CCOCC3)cc2)cc1 | -6 | 1 | -3 | 11* | 24* | -1 | 7 | 2 | 27* | 16*
